Reference: ChEMBL document CHEMBL1759908, “Design, synthesis and potential 6 Hz psychomotor seizure test activity of some novel 2-(substituted)-3-{[substituted]amino}quinazolin-4(3H)-one” (Eur J Med Chem, 2011)
Activity calls are given as the source filed them.

Assays:
[1] = Lipophilicity, log P of the compound in octanol-phosphate buffer; format: physicochemical
Procedure, shortened: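 Experimental log P was measured by octanol-phosphate buffer partition. The mixture stood 24 h at room temperature and was then equilibrated 6 h in a separating funnel. Phases were separated and membrane-filtered, and drug in the aqueous phase was quantified by UV spectroscopy.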

[2] = system: Mus musculus; assay: Anticonvulsant activity in CF1 mouse assessed as protection against 32 mA-current- for 3 secs induced seizure at 100 mg/kg, ip after 1 hr by 6Hz psychomotor seizure test; format: functional
Procedure, shortened: (§1)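 Male CF-1 mice (18-25 g) received 100 mg/kg i.p. as a suspension in 0.5% methylcellulose. At 0.25, 0.5, 1.0, 2.0 and 4.0 h, four mice per time point were stimulated through corneal electrodes (32 mA, 3 s, 6 Hz). Mice without psychomotor seizure behaviour were counted as protected. Results are reported as number protected over number tested.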

[3] = system: Mus musculus; assay: Anticonvulsant activity in CF1 mouse assessed as protection against 32 mA-current- for 3 secs induced seizure at 100 mg/kg, ip after 4 hrs by 6Hz psychomotor seizure test; format: functional, organism-based; parameters: dose 100 mg/kg; procedure, shortened: as §1
[4] = system: Mus musculus; assay: Neurotoxicity in CF1 mouse assessed as minimal motor impairment at 100 mg/kg, ip after 1 min by rotarod test; format: toxicity, organism-based; parameters: dose 100 mg/kg, route intraperitoneal; conditions: in vivo
Procedure, shortened: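 Neurotoxicity was scored as minimal motor impairment on the rotarod. Male CF-1 mice (18-25 g) received 100 mg/kg i.p. as a 0.5% methylcellulose suspension. Results are given as number toxic over number tested.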

[5] = system: Mus musculus; assay: Anticonvulsant activity in CF1 mouse assessed as protection against 32 mA-current- for 3 secs induced seizure at 100 mg/kg, ip after 0.25 hr by 6Hz psychomotor seizure test; format: functional; procedure, shortened: as §1
[6] = system: Mus musculus; assay: Anticonvulsant activity in CF1 mouse assessed as protection against 32 mA-current- for 3 secs induced seizure at 100 mg/kg, ip after 2 hrs by 6Hz psychomotor seizure test; format: functional; procedure, shortened: as §1
[7] = system: Mus musculus; assay: Anticonvulsant activity in CF1 mouse at 30 to 300 mg/kg, ip by maximal electroshock test; format: functional, organism-based
Procedure, shortened: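 Male CF-1 mice (18-25 g) were dosed i.p. at 30, 100 and 300 mg/kg (0.5% methylcellulose suspension). Maximal electroshock protection and neurotoxicity were assessed 30 min and 4 h after administration.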

[8] = system: Mus musculus; assay: Anticonvulsant activity in CF1 mouse at 30 to 300 mg/kg, sc after 30 mins by subcutaneous metrazole seizure threshold test; format: functional, organism-based
[9] = system: Mus musculus; assay: Anticonvulsant activity in CF1 mouse assessed as protection against 32 mA-current- for 3 secs induced seizure at 100 mg/kg, ip after 0.5 hr by 6Hz psychomotor seizure test; format: functional; procedure, shortened: as §1
[10] = Neuroprotective activity against kainic acid induced toxicity in hippocampus slices after 4 hrs propidium iodide staining; format: functional, tissue-based
Procedure, shortened: (§2)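 Organotypic hippocampal slice cultures were exposed to NMDA or kainic acid alone, or with the investigational compound, in the presence of propidium iodide. Cell death was read as propidium iodide fluorescence intensity and compared with slices given excitotoxin alone.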

[11] = Toxicity in ip dosed CF1 mouse after 0.5 hr; format: organism-based; conditions: in vivo
Procedure, shortened: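 Quantitative toxicity test in male CF-1 mice dosed i.p. (0.5% methylcellulose suspension) at 50, 100, 200 and 350 mg/kg, eight mice per dose. Motor impairment was scored at 0.5 h and TD50 derived from the number of toxic mice over the number tested.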

[12] = system: Mus musculus; assay: Anticonvulsant activity against 32 mA-current- for 3 secs induced seizure in ip dosed CF1 mouse after 0.5 hr by 6Hz psychomotor seizure test; format: functional
Procedure, shortened: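 Quantitative 6 Hz test in male CF-1 mice. The compound was suspended in 0.5% methylcellulose and given i.p. at 50, 100, 200 and 350 mg/kg, eight mice per dose. Mice were stimulated through corneal electrodes (32 mA, 3 s) at a 0.5 h time of peak effect. ED50 was derived from the number of mice protected per dose.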

[13] = Neuroprotective activity against N-methyl-D-aspartate induced toxicity in hippocampus slices after 4 hrs propidium iodide staining; format: functional, tissue-based; procedure, shortened: as §2

SMILES | logP [1] | Activity [3] | Activity [4] | Activity [6] | Activity ([9]; route intraperitoneal) [%] | further results
CCCc1nc2ccccc2c(=O)n1/N=C/c1ccc(Oc2ccc(Br)cc2)cc1 | 5.88 | inactive | Non-toxic | inactive | 25 | Activity ([2]; route intraperitoneal): 50%; Activity ([5]; route intraperitoneal): 50%
O=c1c2ccccc2nc(-c2ccccc2)n1/N=C/c1ccc(Oc2ccc(Br)cc2)cc1 | 6.39 |  |  |  |  | 
CCCc1nc2ccccc2c(=O)n1/N=C/c1ccc(Oc2ccc3c(c2)OCO3)cc1 | 4.82 |  |  |  |  | 
CCCc1nc2ccccc2c(=O)n1/N=C/c1ccc(Oc2ccccc2)cc1 | 5.2 | inactive | Non-toxic | inactive |  | Activity [5]: inactive
Cc1ccc(Oc2ccc(/C=N/n3c(-c4ccccc4)nc4ccccc4c3=O)cc2)cc1 | 6.29 |  |  |  |  | Activity [7]: inactive; Activity [8]: inactive
O=C1Nc2ccccc2/C1=N\n1c(-c2ccccc2)nc2ccccc2c1=O | 4.03 |  |  |  |  | Activity [7]: inactive; Activity [8]: inactive
Cc1nc2ccccc2c(=O)n1/N=C/c1ccc(Oc2ccc(Br)cc2)cc1 | 4.64 | inactive | Non-toxic |  | 50 | Activity [5]: inactive
Cc1nc2ccccc2c(=O)n1/N=C/c1ccc(Oc2ccc3c(c2)OCO3)cc1 | 4.01 | inactive | Non-toxic | inactive |  | Activity [2]: inactive; Activity [5]: inactive
CCCc1nc2ccccc2c(=O)n1/N=C1/C(=O)Nc2ccccc21 | 3.23 | inactive | Non-toxic |  | 50 | Activity ([2]; route intraperitoneal): 50%; Activity ([5]; route intraperitoneal): 75%; Activity ([6]; route intraperitoneal): 25%
Cc1nc2ccccc2c(=O)n1/N=C/c1ccc(Oc2ccccc2)cc1 | 4.01 | inactive | Non-toxic | inactive |  | Activity [2]: inactive; Activity [5]: inactive
Cc1nc2ccccc2c(=O)n1/N=C/c1ccc(Oc2ccc([N+](=O)[O-])cc2)cc1 | 4.01 | inactive | Non-toxic |  |  | 
O=c1c2ccccc2nc(-c2ccccc2)n1/N=C/c1ccc(Oc2ccc([N+](=O)[O-])cc2)cc1 | 6.12 |  |  |  |  | Activity [7]: inactive; Activity [8]: inactive
O=c1c2ccccc2nc(-c2ccccc2)n1/N=C/c1ccc(Oc2ccc(Cl)cc2)cc1 | 6.38 |  |  |  |  | Activity [7]: inactive; Activity [8]: inactive
Cc1nc2ccccc2c(=O)n1/N=C/c1ccc(Oc2ccc(Cl)cc2)cc1 | 4.6 |  |  |  |  | 
O=c1c2ccccc2nc(-c2ccccc2)n1/N=C/c1ccc(Oc2ccc3c(c2)OCO3)cc1 | 6.01 | inactive | Non-toxic | inactive |  | Activity [2]: inactive; Activity [9]: inactive
Cc1cc(Oc2ccc(/C=N/n3c(C)nc4ccccc4c3=O)cc2)ccc1Cl | 4.41 | inactive | Non-toxic | inactive | 50 | Activity ([2]; route intraperitoneal): 25%; Activity ([5]; route intraperitoneal): 50%
O=c1c2ccccc2nc(-c2ccccc2)n1/N=C/c1ccc(Oc2ccccc2)cc1 | 6.13 |  |  |  |  | Activity [7]: inactive; Activity [8]: inactive

Further lines, with some results ahead:

logP [1] | SMILES | Activity [3] | Activity [4] | Activity [6] | Activity ([9]; route intraperitoneal) [%] | further results
2.23 | Cc1nc2ccccc2c(=O)n1/N=C1/C(=O)Nc2ccccc21 | inactive | Non-toxic | inactive |  | Activity [2]: inactive; Activity [5]: inactive
6.53 | O=c1c2ccccc2nc(-c2ccccc2)n1/N=C/c1ccc(Oc2ccc3ccccc3c2)cc1 |  |  |  |  | Activity [7]: inactive; Activity [8]: inactive
6.21 | O=c1c2ccccc2nc(-c2ccccc2)n1/N=C/c1ccc(Oc2ccc(F)cc2)cc1 | inactive | Non-toxic | inactive |  | Activity ([2]; route intraperitoneal): 25%
5.18 | CCCc1nc2ccccc2c(=O)n1/N=C/c1ccc(Oc2ccc([N+](=O)[O-])cc2)cc1 | inactive | Non-toxic | inactive |  | Activity [9]: inactive
5.22 | Cc1nc2ccccc2c(=O)n1/N=C/c1ccc(Oc2ccc3ccccc3c2)cc1 | inactive | Non-toxic | inactive | 50 | Activity [2]: inactive; Activity [5]: inactive
5.78 | CCCc1nc2ccccc2c(=O)n1/N=C/c1ccc(Oc2ccc(Cl)cc2)cc1 | inactive | Non-toxic | inactive |  | Activity [2]: inactive; Activity [9]: inactive; Activity ([5]; route intraperitoneal): 50%
4.21 | Cc1nc2ccccc2c(=O)n1/N=C/c1ccc(Oc2ccc(F)cc2)cc1 | inactive | Non-toxic |  |  | Activity ([2]; route intraperitoneal): 50%; Activity [5]: inactive
6.12 | CCCc1nc2ccccc2c(=O)n1/N=C/c1ccc(Oc2ccc3ccccc3c2)cc1 | inactive | Non-toxic | inactive | 50 | Activity ([2]; route intraperitoneal): 25%; Activity ([5]; route intraperitoneal): 50%
6.52 | Cc1cc(Oc2ccc(/C=N/n3c(-c4ccccc4)nc4ccccc4c3=O)cc2)ccc1Cl | inactive | Non-toxic |  | 100 | Activity [10]: inactive; Activity ([2]; route intraperitoneal): 25%; TD50 at 0.5 h [11]: > 350 mg/kg; Activity [9]: Active; ED50 [12]: > 350 mg/kg; Activity ([5]; route intraperitoneal): 75%; Activity [13]: inactive; Activity ([6]; route intraperitoneal): 25%
6.02 | CCCc1nc2ccccc2c(=O)n1/N=C/c1ccc(Oc2ccc(Cl)c(C)c2)cc1 | inactive | Non-toxic |  |  | Activity ([5]; route intraperitoneal): 50%
5.22 | CCCc1nc2ccccc2c(=O)n1/N=C/c1ccc(Oc2ccc(F)cc2)cc1 | inactive | Non-toxic | inactive |  | Activity [2]: inactive; Activity [9]: inactive
5.45 | CCCc1nc2ccccc2c(=O)n1/N=C/c1ccc(Oc2ccc(C)cc2)cc1 | inactive | Non-toxic | inactive | 50 | Activity [2]: inactive; Activity [5]: inactive
4.32 | Cc1ccc(Oc2ccc(/C=N/n3c(C)nc4ccccc4c3=O)cc2)cc1 | inactive | Non-toxic |  | 75 | Activity ([5]; route intraperitoneal): 50%; Activity ([6]; route intraperitoneal): 25%
